Consider 13 compounds from ChEMBL document CHEMBL1140153, “Structure-activity relationships of truncated D- and l-4'-thioadenosine derivatives as species-independent A3 adenosine receptor antagonists” (J Med Chem, 2008).

In test [1] the target is T1, Adenosine receptor A2b (Homo sapiens) (UniProt P29275).
T1 sequence (whole entry): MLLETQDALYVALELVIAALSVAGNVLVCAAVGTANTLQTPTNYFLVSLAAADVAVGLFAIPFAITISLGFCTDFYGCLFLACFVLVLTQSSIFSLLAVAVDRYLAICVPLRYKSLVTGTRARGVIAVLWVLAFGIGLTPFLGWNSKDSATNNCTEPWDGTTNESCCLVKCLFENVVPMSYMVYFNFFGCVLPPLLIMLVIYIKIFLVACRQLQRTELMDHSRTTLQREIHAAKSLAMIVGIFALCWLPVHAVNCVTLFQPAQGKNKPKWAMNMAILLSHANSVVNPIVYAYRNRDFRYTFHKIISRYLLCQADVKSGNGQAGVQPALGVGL
Description: Antagonist activity at human adenosine A2B receptor by cAMP assay. It counts as functional. A general note: Changes in cAMP serve as a functional read-out for many G protein-coupled receptors.

For test [2], the target named is T1, Adenosine receptor A2b (Homo sapiens). The test can be described thus: Agonist activity at human adenosine A2B receptor by cAMP assay. It counts as functional.
Test [3] concerns the target T2, Adenosine receptor A3 (Homo sapiens) (UniProt P0DMS8).
T2 sequence (whole entry): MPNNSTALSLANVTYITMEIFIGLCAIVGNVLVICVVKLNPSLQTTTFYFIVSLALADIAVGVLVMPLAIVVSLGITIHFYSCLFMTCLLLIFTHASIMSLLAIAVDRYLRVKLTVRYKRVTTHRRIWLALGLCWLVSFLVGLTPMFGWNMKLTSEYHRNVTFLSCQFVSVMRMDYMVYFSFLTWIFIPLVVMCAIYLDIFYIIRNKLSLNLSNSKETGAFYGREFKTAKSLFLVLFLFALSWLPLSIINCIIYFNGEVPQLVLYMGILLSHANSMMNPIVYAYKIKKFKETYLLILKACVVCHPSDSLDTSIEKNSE
Description: Antagonist activity at human adenosine A3 receptor expressed in CHO cells assessed as inhibition of forskolin-stimulated cAMP production at 10 uM relative to (2S,3S,4R,5R)-5-(6-(3-iodobenzylamino)-9H-purin-9-yl)-3,4-dihydroxy-N-methyl-tetrahydrothiophene-2-carboxamide. It is filed as functional, cell-based. On the set-up: scale not given: the % may be the effect or the level left. In a few lines: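 CHO cells stably expressing human A3 AR; forskolin-stimulated cAMP production measured with test compound at 10 μM; response given as mean percentage of a full A3 agonist's effect, n = 1–3.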

For test [4], the target named is T3, Adenosine receptor A3 (Homo sapiens, UniProt P0DMS8).
T3 sequence (P0DMS8 whole entry): T2 sequence (whole entry)
The test can be described thus: Displacement of [125I]I-AB-MECA from human adenosine A3 receptor expressed in CHO cells. It counts as cell-based. Background: In a radioligand displacement assay an active substance lowers the binding of a labelled ligand.

For test [5], the target named is Adenosine receptor A2a (Homo sapiens) (UniProt P29274). The test can be described thus: Displacement of [3H]CGS-21680 from human adenosine A2A receptor expressed in HEK293 cells at 10 uM. It is filed as cell-based. In a few lines:
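Human A2A AR HEK-293 membranes (20 μg/tube) with [3H]CGS21680 in 50 mM Tris-HCl pH 7.4 with 10 mM MgCl2, 60 min at 25 °C; nonspecific binding with 10 μM NECA; GF/B filtration.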

For test [6], the target named is T4, Adenosine receptor A3 (Rattus norvegicus) (UniProt P28647).
T4 sequence (whole entry): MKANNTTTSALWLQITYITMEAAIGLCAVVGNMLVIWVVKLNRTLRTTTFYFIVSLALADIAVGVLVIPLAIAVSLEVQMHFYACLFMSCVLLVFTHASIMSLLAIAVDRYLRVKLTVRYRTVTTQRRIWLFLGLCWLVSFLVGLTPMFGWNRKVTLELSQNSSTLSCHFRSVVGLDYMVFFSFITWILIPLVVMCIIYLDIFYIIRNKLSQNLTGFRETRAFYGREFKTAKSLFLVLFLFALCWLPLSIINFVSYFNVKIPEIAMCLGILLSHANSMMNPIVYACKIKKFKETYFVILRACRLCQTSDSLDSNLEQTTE
The test can be described thus: Displacement of [125I]I-AB-MECA from rat adenosine A3 receptor expressed in CHO cells at 10 uM. It is filed as cell-based. In a few lines: (§1)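 Membranes (20 μg protein) from CHO cells stably expressing human or rat A3 AR were incubated with 0.5 nM [125I]I-AB-MECA and increasing ligand concentrations in 50 mM Tris-HCl pH 7.4 with 10 mM MgCl2 for 60 min at 25 °C. Nonspecific binding was set with 10 μM NECA. Filtration through GF/B, washed ×3 with ice-cold buffer, γ-counting.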

Test [7] has as its target T5, Adenosine receptor A1 (Homo sapiens, UniProt P30542).
T5 sequence (P30542 whole entry): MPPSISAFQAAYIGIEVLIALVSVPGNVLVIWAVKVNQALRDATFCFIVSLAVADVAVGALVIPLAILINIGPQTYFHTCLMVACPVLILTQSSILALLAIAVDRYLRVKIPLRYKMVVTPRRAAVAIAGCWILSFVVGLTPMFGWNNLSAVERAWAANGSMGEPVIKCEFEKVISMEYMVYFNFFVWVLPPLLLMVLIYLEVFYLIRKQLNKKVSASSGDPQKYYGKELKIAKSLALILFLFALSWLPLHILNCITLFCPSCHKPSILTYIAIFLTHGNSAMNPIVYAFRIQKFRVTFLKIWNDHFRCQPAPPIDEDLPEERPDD
Description: Displacement of [3H]CCPA from human adenosine A1 receptor expressed in CHO cells. It is filed as cell-based.

Test [8] has as its target T6, Adenosine receptor A3 (Rattus norvegicus, UniProt P28647).
T6 sequence (P28647 whole entry): T4 sequence (whole entry)
The test can be described thus: Displacement of [125I]I-AB-MECA from rat adenosine A3 receptor expressed in CHO cells. It counts as cell-based.

Test [9] concerns the target T7, Adenosine receptor A1 (Homo sapiens) (UniProt P30542).
T7 sequence (whole entry): T5 sequence (P30542 whole entry)
Description: Displacement of [3H]CCPA from human adenosine A1 receptor expressed in CHO cells at 10 uM. It is filed as cell-based. In a few lines: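 Human A1 AR CHO membranes (40 μg/tube) were incubated with 1 nM [3H]CCPA in 50 mM Tris-HCl pH 7.4 with 10 mM MgCl2 for 60 min at 25 °C; 10 μM NECA defined nonspecific binding; GF/B filtration.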

The target of test [10] is T2, Adenosine receptor A3 (Homo sapiens). Description: Displacement of [125I]I-AB-MECA from human adenosine A3 receptor expressed in CHO cells at 10 uM. It is filed as cell-based. In a few lines:
as §1

The source made the active and inactive calls. No cut-off for these calls is given here.

Adenosine receptor A2a (Homo sapiens), sequence (P29274 whole entry): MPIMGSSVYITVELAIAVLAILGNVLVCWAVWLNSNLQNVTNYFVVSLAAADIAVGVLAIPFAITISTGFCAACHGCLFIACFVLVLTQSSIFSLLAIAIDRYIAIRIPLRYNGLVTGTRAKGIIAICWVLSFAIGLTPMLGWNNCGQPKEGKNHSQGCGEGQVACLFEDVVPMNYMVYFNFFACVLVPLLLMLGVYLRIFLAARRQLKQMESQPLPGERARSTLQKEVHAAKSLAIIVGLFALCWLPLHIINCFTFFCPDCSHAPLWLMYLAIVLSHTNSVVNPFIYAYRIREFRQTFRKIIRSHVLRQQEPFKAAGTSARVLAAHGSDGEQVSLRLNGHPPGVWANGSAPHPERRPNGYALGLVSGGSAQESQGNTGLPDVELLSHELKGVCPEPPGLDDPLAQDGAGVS

As to `O[C@@H]1[C@H](O)CS[C@H]1n1cnc2c(NCc3cccc(I)c3)nc(Cl)nc21`, the result in test [1] and in test [2] was inactive. Further, the Activity in [3] is below 10%.

Consider `O[C@@H]1[C@H](O)CS[C@H]1n1cnc2c(NCc3cccc(F)c3)nc(Cl)nc21`, for which, in test [3], the Activity was below 10%.

With `CNc1ncnc2c1ncn2[C@@H]1SC[C@@H](O)[C@H]1O`, the figures for the Ki in [4] and in test [7] were 4.8 nM and 1070 nM, respectively. Moreover, the inhibition – broadly, the drop in the measured response relative to a control, in per cent – in [5] was 22%; in [6] it was 28%. The Activity in [3] is below 10%.

With `O[C@@H]1[C@H](O)CS[C@H]1n1cnc2c(NCc3cccc(Cl)c3)nc(Cl)nc21`, in [3], the Activity was below 10%.

As for `O[C@@H]1[C@H](O)CS[C@H]1n1cnc2c(NCc3cccc(I)c3)ncnc21`, the Activity in [3] is below 10%.

Regarding `O[C@@H]1[C@H](O)CS[C@H]1n1cnc2c(NCc3cccc(Br)c3)nc(Cl)nc21`, in test [3], the Activity was below 10%.

Consider `O[C@@H]1[C@H](O)CS[C@H]1n1cnc2c(NCc3cccc(Br)c3)ncnc21`, for which affinity in test [8] was put at a Ki of 6.3 nM. For the same compound, the Activity in test [3] is below 10%.

On to `CNc1nc(Cl)nc2c1ncn2[C@@H]1SC[C@@H](O)[C@H]1O`, for which, in test [3], the Activity is below 10%.

In the case of `O[C@@H]1[C@H](O)CS[C@H]1n1cnc2c(NCc3cccc(F)c3)ncnc21`, in test [8], affinity was put at a Ki of 98 nM. Besides, the Activity in test [3] was below 10%.

On to `O[C@H]1[C@@H](O)CS[C@@H]1n1cnc2c(NCc3cccc(I)c3)nc(Cl)nc21`, for which the inhibition is -8% in [9], 18.4% in test [10] and -0.95% in test [5]. Also, the Activity in [3] is below 10%.

As for `CNC(=O)[C@H]1S[C@@H](n2cnc3c(NCc4cccc(I)c4)ncnc32)[C@H](O)[C@@H]1O`, the Ki (usually the equilibrium dissociation constant of an inhibitor or competing ligand from its target) in [4] was determined as 0.25 nM; in test [8], 1.86 nM; in test [7] it was 17.3 nM. In addition, in test [3], the outcome was Active.

For `O[C@H]1[C@@H](O)CS[C@@H]1n1cnc2c(NCc3cccc(Br)c3)nc(Cl)nc21`, the inhibition in [9] came to 6.1%; in [10] it was 12.6%; in test [5] it was 45.7%. In addition, the Activity in test [3] was below 10%.

Take `O[C@@H]1[C@H](O)CS[C@H]1n1cnc2c(NCc3cccc(Cl)c3)ncnc21`: the inhibition constant (Ki) in test [8] is 17 nM. In addition, in test [3], the Activity is below 10%.
